Data on 1 molecule can be found in ChEMBL document CHEMBL1255300, “Pharmacodynamics of the antibacterial effect and emergence of resistance to tomopenem, formerly RO4908463/CS-023, in an in vitro pharmacokinetic model of Staphylococcus aureus infection” (Antimicrob Agents Chemother, 2008).

Assay type in all cases: functional
Test [1] concerns Staphylococcus aureus. The experiment in a line: Antibacterial activity against methicillin-resistant Staphylococcus aureus 33922 infected in in vitro pharmacokinetic model assessed as reduction in viable count at 3 mg/ml after 24 hrs using 10^6 CFU/ml inoculum.
Test [2] deals with Staphylococcus aureus. The test can be described thus: AUBKC (0 to 24 hrs) in methicillin-resistant Staphylococcus aureus 33922 infected in in vitro pharmacokinetic model at 3 mg/ml using 10^6 CFU/ml inoculum. The gist of the method: (§1)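 Run in a single-compartment in vitro PK model at 37°C in 10% MHB, flow 47.9 ml/h, 10^6 CFU/ml inoculum. Viable counts over 48 h. AUBKC 0-24 and 0-48 h by log-linear trapezoidal rule, at least triplicate.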

The subject of test [3] is Staphylococcus aureus. The experiment in a line: Antibacterial activity against methicillin-resistant Staphylococcus aureus 33922 infected in in vitro pharmacokinetic model assessed as time required to 99% killing at 3 mg/ml using 10^6 CFU/ml inoculum.
For test [4], the system named is Staphylococcus aureus. The test can be described thus: Antibacterial activity against methicillin-resistant Staphylococcus aureus 33827 infected in in vitro pharmacokinetic model assessed as reduction in viable count at 3 mg/ml after 12 hrs using 10^6 CFU/ml inoculum.
Test [5] deals with Staphylococcus aureus. The experiment in a line: AUBKC (0 to 24 hrs) in methicillin-resistant Staphylococcus aureus 33827 infected in in vitro pharmacokinetic model at 3 mg/ml using 10^6 CFU/ml inoculum. The gist of the method:
as §1

Test [6] has as its system Staphylococcus aureus. The experiment in a line: Antibacterial activity against methicillin-resistant Staphylococcus aureus 33827 infected in in vitro pharmacokinetic model assessed as reduction in viable count at 3 mg/ml after 24 hrs using 10^6 CFU/ml inoculum.
The subject of test [7] is Staphylococcus aureus. The experiment in a line: Antibacterial activity against methicillin-resistant Staphylococcus aureus 33922 infected in in vitro pharmacokinetic model assessed as reduction in viable count at 3 mg/ml after 12 hrs using 10^6 CFU/ml inoculum.
The subject of test [8] is Staphylococcus aureus. The test can be described thus: Antibacterial activity against methicillin-resistant Staphylococcus aureus 33815 infected in in vitro pharmacokinetic model assessed as reduction in viable count at 3 mg/ml after 12 hrs using 10^6 CFU/ml inoculum. The gist of the method: (§2)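 Single-compartment model in 10% MHB at 37°C with 10^6 CFU/ml inoculum. Log change in count from time 0 and times to 99%/99.9% kill from serial spiral-plate counts; at least triplicate.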

Test [9] deals with Staphylococcus aureus. The test can be described thus: Antibacterial activity against methicillin-resistant Staphylococcus aureus 33922 infected in in vitro pharmacokinetic model assessed as time required to 99.9% killing at 3 mg/ml using 10^6 CFU/ml inoculum.
For test [10], the system named is Staphylococcus aureus. The test can be described thus: Antibacterial activity against methicillin-resistant Staphylococcus aureus 33827 infected in in vitro pharmacokinetic model assessed as reduction in viable count at 3 mg/ml after 48 hrs using 10^6 CFU/ml inoculum.
Test [11] has as its system Staphylococcus aureus. The experiment in a line: Antibacterial activity against methicillin-resistant Staphylococcus aureus 33815 infected in in vitro pharmacokinetic model assessed as reduction in viable count at 3 mg/ml after 48 hrs using 10^6 CFU/ml inoculum. In short, it runs like this: as §2
Test [12] concerns Staphylococcus aureus. The test can be described thus: AUBKC (0 to 24 hrs) in methicillin-resistant Staphylococcus aureus 33815 infected in in vitro pharmacokinetic model at 3 mg/ml using 10^6 CFU/ml inoculum. In short, it runs like this: as §1
In test [13] the test system is Staphylococcus aureus. The experiment in a line: Antibacterial activity against methicillin-resistant Staphylococcus aureus 33922 infected in in vitro pharmacokinetic model assessed as reduction in viable count at 3 mg/ml after 36 hrs using 10^6 CFU/ml inoculum.
Test [14] has as its system Staphylococcus aureus. The test can be described thus: Antibacterial activity against methicillin-resistant Staphylococcus aureus 33815 infected in in vitro pharmacokinetic model assessed as reduction in viable count at 3 mg/ml after 24 hrs using 10^6 CFU/ml inoculum. In short, it runs like this:
as §2

Test [15] concerns Staphylococcus aureus. The test can be described thus: Antibacterial activity against methicillin-resistant Staphylococcus aureus 33815 infected in in vitro pharmacokinetic model assessed as time required to 99% killing at 3 mg/ml using 10^6 CFU/ml inoculum. The gist of the method:
as §2

For test [16], the system named is Staphylococcus aureus. The experiment in a line: Antibacterial activity against methicillin-resistant Staphylococcus aureus 33815 infected in in vitro pharmacokinetic model assessed as time required to 99.9% killing at 3 mg/ml using 10^6 CFU/ml inoculum. In short, it runs like this: as §2
In test [17] the test system is Staphylococcus aureus. The experiment in a line: AUBKC (0 to 48 hrs) in methicillin-resistant Staphylococcus aureus 33815 infected in in vitro pharmacokinetic model at 3 mg/ml using 10^6 CFU/ml inoculum. The gist of the method:
as §1

For test [18], the system named is Staphylococcus aureus. The test can be described thus: AUBKC (0 to 48 hrs) in methicillin-resistant Staphylococcus aureus 33922 infected in in vitro pharmacokinetic model at 3 mg/ml using 10^6 CFU/ml inoculum. The gist of the method:
as §1

Test [19] deals with Staphylococcus aureus. The experiment in a line: Antibacterial activity against methicillin-resistant Staphylococcus aureus 33827 infected in in vitro pharmacokinetic model assessed as reduction in viable count at 3 mg/ml after 36 hrs using 10^6 CFU/ml inoculum.
Test [20] relates to Staphylococcus aureus. The experiment in a line: Antibacterial activity against methicillin-resistant Staphylococcus aureus 33827 infected in in vitro pharmacokinetic model assessed as time required to 99% killing at 3 mg/ml using 10^6 CFU/ml inoculum.
For test [21], the system named is Staphylococcus aureus. The experiment in a line: Antibacterial activity against methicillin-resistant Staphylococcus aureus 33922 infected in in vitro pharmacokinetic model assessed as reduction in viable count at 3 mg/ml after 48 hrs using 10^6 CFU/ml inoculum.
In test [22] the test system is Staphylococcus aureus. The test can be described thus: Antibacterial activity against methicillin-resistant Staphylococcus aureus 33815 infected in in vitro pharmacokinetic model assessed as reduction in viable count at 3 mg/ml after 36 hrs using 10^6 CFU/ml inoculum. In short, it runs like this: as §2
The test system of test [23] is Staphylococcus aureus. The experiment in a line: AUBKC (0 to 48 hrs) in methicillin-resistant Staphylococcus aureus 33827 infected in in vitro pharmacokinetic model at 3 mg/ml using 10^6 CFU/ml inoculum. The gist of the method: as §1
Test [24] relates to Staphylococcus aureus. The experiment in a line: Antibacterial activity against methicillin-resistant Staphylococcus aureus 33827 infected in in vitro pharmacokinetic model assessed as time required to 99.9% killing at 3 mg/ml using 10^6 CFU/ml inoculum.

Take `CN[C@H](CC(C)C)C(=O)N[C@H]1C(=O)N[C@@H](CC(N)=O)C(=O)N[C@H]2C(=O)N[C@H]3C(=O)N[C@H](C(=O)N[C@H](C(=O)O)c4cc(O)cc(O)c4-c4cc3ccc4O)[C@H](O)c3ccc(c(Cl)c3)Oc3cc2cc(c3O[C@@H]2O[C@H](CO)[C@@H](O)[C@H](O)[C@H]2O[C@H]2C[C@](C)(N)[C@H](O)[C@H](C)O2)Oc2ccc(cc2Cl)[C@H]1O` [VANCOMYCIN]: the log10CFU/ml in the test on Staphylococcus aureus [1] was 2.6; in the test on Staphylococcus aureus [4] it was 1.8; in the test with Staphylococcus aureus [6], 3.2; in the test on Staphylococcus aureus [7] it was 2.2; in the test with Staphylococcus aureus [8], 3.3; with Staphylococcus aureus [10], 4.2. In addition, the log10CFU/ml in the test on Staphylococcus aureus [11] is 1.6; with Staphylococcus aureus [13] it was 3; with Staphylococcus aureus [14] it was 2; in the test on Staphylococcus aureus [19], 4; in the test on Staphylococcus aureus [21], 2.9; in the test with Staphylococcus aureus [22], 1.7. Moreover, the AUBC in the test on Staphylococcus aureus [2] worked out at 54.8 log10CFU/ml.hr; with Staphylococcus aureus [5] it was 56.7 log10CFU/ml.hr; in the test on Staphylococcus aureus [12], 46.2 log10CFU/ml.hr; in the test on Staphylococcus aureus [17], 97.4 log10CFU/ml.hr; in the test on Staphylococcus aureus [18], 80.1 log10CFU/ml.hr; with Staphylococcus aureus [23], 61.9 log10CFU/ml.hr. The Time was 12 h in the test on Staphylococcus aureus [3]; more than 48 h in the test with Staphylococcus aureus [9]; 12 h in the test on Staphylococcus aureus [15]; 12 h with Staphylococcus aureus [16]; 24 h in the test on Staphylococcus aureus [20]; 24 h with Staphylococcus aureus [24].
